Measured values as given in ChEMBL document CHEMBL3526048, “In vitro metabolism of rivoglitazone, a novel peroxisome proliferator-activated receptor γ agonist, in rat, monkey, and human liver microsomes and freshly isolated hepatocytes” (Drug Metab Dispos, 2011).

What was measured:
Type in all cases: ADME
[1] = biological target: Cytochrome P450 3A5 (Homo sapiens, UniProt P20815); experiment: (§1) Activity of human CYP3A5 expressed in microsomes isolated from baculovirus infected insect cell assessed as enzyme-mediated 3-(4-((6-methoxy-1-methyl-1H-benzo[d]imidazol-2-yl)methoxy)phenyl)-2-(methylthio)propanoic acid formation at 20 uM after 2 hrs by radio-HPLC/LC-MS/MS analysis in presence of NADPH-generating system/SAM and UDPGA/SAM
Chain of Cytochrome P450 3A5 (P20815 whole entry): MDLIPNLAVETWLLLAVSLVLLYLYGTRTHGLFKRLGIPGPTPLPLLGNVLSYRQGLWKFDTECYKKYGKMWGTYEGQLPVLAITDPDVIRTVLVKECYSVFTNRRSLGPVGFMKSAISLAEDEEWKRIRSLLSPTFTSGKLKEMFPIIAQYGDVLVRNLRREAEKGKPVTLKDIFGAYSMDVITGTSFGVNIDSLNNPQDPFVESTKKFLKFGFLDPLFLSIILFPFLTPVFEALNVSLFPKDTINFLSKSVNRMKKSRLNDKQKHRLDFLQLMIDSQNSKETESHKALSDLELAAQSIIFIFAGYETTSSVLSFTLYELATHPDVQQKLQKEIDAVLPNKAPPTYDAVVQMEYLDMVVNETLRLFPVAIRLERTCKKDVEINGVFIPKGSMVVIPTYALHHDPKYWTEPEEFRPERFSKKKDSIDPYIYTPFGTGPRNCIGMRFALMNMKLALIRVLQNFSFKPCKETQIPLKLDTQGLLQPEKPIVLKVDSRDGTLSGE
Summary of the method: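 cDNA-expressed human CYP3A5 in baculovirus-insect-cell microsomes (1 mg/ml protein) was incubated with [¹⁴C]rivoglitazone (20 μM) in 50 mM potassium phosphate (pH 7.4) or 100 mM Tris-HCl (pH 7.5). NADPH-generating system: 2 mM NADP⁺, 20 mM glucose 6-phosphate, 2 units/ml G6PDH, 10 mM MgCl₂. Incubation ran 2 h at 37°C with shaking; insect-cell control supersomes served as control. Acetonitrile stop, supernatant concentrated, then radio-HPLC, LC-MS and LC-MS/MS.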

[2] = biological target: T1, UDP-glucuronosyltransferase 2B7 (Homo sapiens, UniProt P16662); experiment: as §1, with “human UGT2B7” for “human CYP3A5”, “after 4” for “after 2”, “UDPGA/SAM in presence of UDPGA and UDPGA/SAM” for “UDPGA/SAM”
T1 sequence (P16662 whole entry): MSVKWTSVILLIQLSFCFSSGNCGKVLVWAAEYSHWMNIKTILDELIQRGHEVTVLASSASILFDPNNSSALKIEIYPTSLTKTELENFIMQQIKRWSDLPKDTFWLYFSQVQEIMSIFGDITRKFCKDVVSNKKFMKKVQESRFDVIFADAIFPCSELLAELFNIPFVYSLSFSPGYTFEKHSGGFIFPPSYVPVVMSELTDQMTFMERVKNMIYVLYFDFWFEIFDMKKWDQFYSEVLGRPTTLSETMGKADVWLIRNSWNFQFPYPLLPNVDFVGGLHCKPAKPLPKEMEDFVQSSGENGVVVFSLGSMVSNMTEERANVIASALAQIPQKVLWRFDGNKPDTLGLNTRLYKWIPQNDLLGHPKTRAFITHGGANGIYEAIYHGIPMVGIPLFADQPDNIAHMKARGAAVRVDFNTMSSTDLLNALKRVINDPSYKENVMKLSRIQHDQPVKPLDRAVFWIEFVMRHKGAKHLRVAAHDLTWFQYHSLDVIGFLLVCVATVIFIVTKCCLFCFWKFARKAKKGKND

[3] = biological target: T2, UDP-glucuronosyltransferase 2B4 (Homo sapiens, UniProt P06133); experiment: Activity of human UGT2B4 expressed in microsomes isolated from baculovirus infected insect cell assessed as enzyme-mediated 2-mercapto-3-(4-((6-methoxy-1-methyl-1H-benzo[d]imidazol-2-yl)methoxy)phenyl)propanoic acid formation at 20 uM after 4 hrs by radio-HPLC/LC-MS/MS analysis in presence of UDPGA
T2 sequence (P06133 whole entry): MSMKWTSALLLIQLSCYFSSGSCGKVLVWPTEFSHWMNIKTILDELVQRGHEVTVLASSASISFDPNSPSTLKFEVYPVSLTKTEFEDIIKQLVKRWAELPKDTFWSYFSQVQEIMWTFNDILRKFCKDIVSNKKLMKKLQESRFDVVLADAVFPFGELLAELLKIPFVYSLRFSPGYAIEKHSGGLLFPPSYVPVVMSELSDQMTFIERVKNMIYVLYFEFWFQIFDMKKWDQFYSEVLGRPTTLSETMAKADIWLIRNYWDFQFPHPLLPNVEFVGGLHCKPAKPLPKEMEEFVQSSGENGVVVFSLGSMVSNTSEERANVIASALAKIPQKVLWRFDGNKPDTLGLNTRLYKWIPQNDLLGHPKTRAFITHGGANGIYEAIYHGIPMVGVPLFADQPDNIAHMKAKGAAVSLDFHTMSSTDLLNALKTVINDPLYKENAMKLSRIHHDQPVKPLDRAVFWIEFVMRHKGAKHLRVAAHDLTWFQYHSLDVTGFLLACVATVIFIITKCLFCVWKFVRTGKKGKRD

[4] = biological target: Cytochrome P450 2D6 (Homo sapiens, UniProt P10635); experiment: Activity of human CYP2D6 expressed in microsomes isolated from baculovirus infected insect cell assessed as enzyme-mediated 3-(4-((6-methoxy-1-methyl-1H-benzo[d]imidazol-2-yl)methoxy)phenyl)-2-(methylsulfinyl)propanamide formation at 20 uM after 2 hrs by radio-HPLC/LC-MS/MS analysis in presence of NADPH-generating system/SAM
Chain of Cytochrome P450 2D6 (P10635 whole entry): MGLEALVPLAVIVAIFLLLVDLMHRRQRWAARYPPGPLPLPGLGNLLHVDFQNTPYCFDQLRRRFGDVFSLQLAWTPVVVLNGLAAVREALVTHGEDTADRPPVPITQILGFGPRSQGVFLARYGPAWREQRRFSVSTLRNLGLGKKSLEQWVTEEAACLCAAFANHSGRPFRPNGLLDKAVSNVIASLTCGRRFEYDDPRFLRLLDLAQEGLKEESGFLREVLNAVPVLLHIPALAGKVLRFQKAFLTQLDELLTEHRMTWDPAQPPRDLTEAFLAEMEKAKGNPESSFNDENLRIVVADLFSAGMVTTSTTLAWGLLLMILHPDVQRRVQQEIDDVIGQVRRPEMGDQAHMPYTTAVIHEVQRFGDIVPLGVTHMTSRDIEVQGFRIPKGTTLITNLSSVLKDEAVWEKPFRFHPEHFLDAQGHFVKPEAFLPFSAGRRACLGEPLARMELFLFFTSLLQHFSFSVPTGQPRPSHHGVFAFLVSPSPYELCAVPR

[5] = tested on: Liver microsome; experiment: Drug metabolism in Sprague-Dawley rat liver microsomes assessed as formation of (2S,3S,4S,5R,6R)-6-((1-carboxy-2-(4-((6-methoxy-1-methyl-1H-benzo[d]imidazol-2-yl)methoxy)phenyl)ethylthio)carbonylamino)-3,4,5-trihydroxytetrahydro-2H-pyran-2-carboxylic acid at 20 uM after 4 hrs by radio-HPLC/LC-MS/MS analysis in presence of UDPGA and UDPGA/SAM
[6] = tested on: Liver microsome; experiment: Drug metabolism in human liver microsomes assessed as formation of (2S,3S,4S,5R,6R)-3,4,5-trihydroxy-6-(5-(4-((6-methoxy-1-methyl-1H-benzo[d]imidazol-2-yl)methoxy)benzyl)-2,4-dioxothiazolidin-3-yl)tetrahydro-2H-pyran-2-carboxylic acid at 20 uM after 4 hrs by radio-HPLC/LC-MS/MS analysis in presence of UDPGA and UDPGA/SAM
[7] = biological target: T3, UDP-glucuronosyltransferase 1A7 (Homo sapiens, UniProt Q9HAW7); experiment: Activity of human UGT1A7 expressed in microsomes isolated from baculovirus infected insect cell assessed as enzyme-mediated 2-mercapto-3-(4-((6-methoxy-1-methyl-1H-benzo[d]imidazol-2-yl)methoxy)phenyl)propanoic acid formation at 20 uM after 4 hrs by radio-HPLC/LC-MS/MS analysis in presence of UDPGA
T3 sequence (Q9HAW7 whole entry): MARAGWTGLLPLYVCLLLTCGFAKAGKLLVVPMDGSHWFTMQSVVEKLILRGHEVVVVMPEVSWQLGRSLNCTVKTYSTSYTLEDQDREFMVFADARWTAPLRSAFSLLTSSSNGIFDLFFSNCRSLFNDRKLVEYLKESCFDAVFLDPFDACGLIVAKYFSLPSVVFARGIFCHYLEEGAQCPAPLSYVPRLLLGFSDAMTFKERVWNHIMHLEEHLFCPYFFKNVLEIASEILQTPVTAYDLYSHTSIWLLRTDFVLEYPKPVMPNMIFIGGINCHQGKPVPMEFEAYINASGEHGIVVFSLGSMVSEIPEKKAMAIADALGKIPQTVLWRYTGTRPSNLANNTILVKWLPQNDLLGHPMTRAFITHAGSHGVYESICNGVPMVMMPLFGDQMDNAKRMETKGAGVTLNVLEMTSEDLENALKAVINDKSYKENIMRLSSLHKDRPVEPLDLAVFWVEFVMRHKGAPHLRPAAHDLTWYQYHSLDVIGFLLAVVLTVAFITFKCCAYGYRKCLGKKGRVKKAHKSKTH

COc1ccc2nc(COc3ccc(C[14CH]4SC(=O)NC4=O)cc3)n(C)c2c1.Cl (racemic)
Drug metabolism [1]: metabolite_not_detected | Drug metabolism [2]: metabolite_not_detected | Drug metabolism [3]: metabolite_not_detected | Drug metabolism [4]: metabolite_not_detected | Drug metabolism [5]: metabolite_detected | Drug metabolism [6]: metabolite_detected | Drug metabolism [7]: metabolite_not_detected
